Assay results taken from ChEMBL document CHEMBL3352121, “Modulation of Activity Profiles for Largazole-Based HDAC Inhibitors through Alteration of Prodrug Properties” (ACS Med Chem Lett, 2014).

How the values were obtained:
Histone deacetylase 9 [1] = target: T1, Histone deacetylase 9 (Homo sapiens, UniProt Q9UKV0); experiment: Inhibition of HDAC9 (unknown origin) at 1 uM incubated for 30 mins in presence of BSA and DTT by fluorescence assay
In short: (§1)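 Purified HDAC isoforms were tested up to a maximum of 1 μM. IC50 values are averages of duplicate experiments. Disulfide compounds were pretreated with DTT to reduce the disulfide bond.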

[2] = target: T2, Histone deacetylase 8 (Homo sapiens) (UniProt Q9BY41); experiment: Inhibition of HDAC8 (unknown origin) at 1 uM incubated for 30 mins in presence of BSA and DTT by fluorescence assay; in short: as §1
T2 sequence (whole entry): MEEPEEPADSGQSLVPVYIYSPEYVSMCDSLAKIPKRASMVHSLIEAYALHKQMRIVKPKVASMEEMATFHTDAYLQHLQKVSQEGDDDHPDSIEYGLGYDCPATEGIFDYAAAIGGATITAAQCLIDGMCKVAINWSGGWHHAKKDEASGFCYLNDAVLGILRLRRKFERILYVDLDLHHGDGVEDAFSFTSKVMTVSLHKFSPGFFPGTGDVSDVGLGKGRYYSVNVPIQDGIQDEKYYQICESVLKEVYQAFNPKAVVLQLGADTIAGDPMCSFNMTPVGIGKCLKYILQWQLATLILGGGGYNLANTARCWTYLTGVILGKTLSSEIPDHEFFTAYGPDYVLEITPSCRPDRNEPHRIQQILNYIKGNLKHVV

Histone deacetylase 5 [3] = target: T3, Histone deacetylase 5 (Homo sapiens, UniProt Q9UQL6); experiment: Inhibition of HDAC5 (unknown origin) at 1 uM incubated for 30 mins in presence of BSA and DTT by fluorescence assay; in short: as §1
T3 sequence (Q9UQL6 whole entry): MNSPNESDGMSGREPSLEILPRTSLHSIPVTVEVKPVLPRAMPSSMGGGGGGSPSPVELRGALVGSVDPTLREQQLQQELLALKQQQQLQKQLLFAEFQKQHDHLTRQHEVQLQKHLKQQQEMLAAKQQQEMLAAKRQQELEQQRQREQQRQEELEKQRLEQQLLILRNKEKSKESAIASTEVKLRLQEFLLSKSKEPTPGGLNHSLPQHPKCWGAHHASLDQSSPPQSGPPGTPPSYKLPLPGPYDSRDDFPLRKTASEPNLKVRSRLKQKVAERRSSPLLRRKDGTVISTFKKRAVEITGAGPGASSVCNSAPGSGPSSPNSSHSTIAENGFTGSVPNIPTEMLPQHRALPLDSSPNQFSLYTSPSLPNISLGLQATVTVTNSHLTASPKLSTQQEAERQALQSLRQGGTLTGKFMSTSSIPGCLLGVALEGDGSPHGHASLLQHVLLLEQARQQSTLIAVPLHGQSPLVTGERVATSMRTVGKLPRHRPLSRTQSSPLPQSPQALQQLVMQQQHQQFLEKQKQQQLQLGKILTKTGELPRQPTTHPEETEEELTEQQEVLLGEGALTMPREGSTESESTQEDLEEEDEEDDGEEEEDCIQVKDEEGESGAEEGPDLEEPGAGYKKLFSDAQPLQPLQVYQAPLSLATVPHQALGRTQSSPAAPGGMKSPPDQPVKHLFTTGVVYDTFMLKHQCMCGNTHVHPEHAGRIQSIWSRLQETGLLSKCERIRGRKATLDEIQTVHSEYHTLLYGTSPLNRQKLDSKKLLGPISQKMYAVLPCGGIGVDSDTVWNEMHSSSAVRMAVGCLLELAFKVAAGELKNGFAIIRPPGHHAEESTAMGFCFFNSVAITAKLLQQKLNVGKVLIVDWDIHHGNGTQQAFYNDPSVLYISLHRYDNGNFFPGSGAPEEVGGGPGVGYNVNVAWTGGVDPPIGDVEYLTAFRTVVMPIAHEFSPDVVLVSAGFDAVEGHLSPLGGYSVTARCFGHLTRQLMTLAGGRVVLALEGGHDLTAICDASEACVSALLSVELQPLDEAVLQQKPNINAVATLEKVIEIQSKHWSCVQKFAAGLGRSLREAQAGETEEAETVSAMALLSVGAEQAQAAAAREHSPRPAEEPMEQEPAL

[4] = target: T4, Protein deacetylase HDAC6 (Homo sapiens) (UniProt Q9UBN7); settings: 1 uM
T4 sequence (whole entry): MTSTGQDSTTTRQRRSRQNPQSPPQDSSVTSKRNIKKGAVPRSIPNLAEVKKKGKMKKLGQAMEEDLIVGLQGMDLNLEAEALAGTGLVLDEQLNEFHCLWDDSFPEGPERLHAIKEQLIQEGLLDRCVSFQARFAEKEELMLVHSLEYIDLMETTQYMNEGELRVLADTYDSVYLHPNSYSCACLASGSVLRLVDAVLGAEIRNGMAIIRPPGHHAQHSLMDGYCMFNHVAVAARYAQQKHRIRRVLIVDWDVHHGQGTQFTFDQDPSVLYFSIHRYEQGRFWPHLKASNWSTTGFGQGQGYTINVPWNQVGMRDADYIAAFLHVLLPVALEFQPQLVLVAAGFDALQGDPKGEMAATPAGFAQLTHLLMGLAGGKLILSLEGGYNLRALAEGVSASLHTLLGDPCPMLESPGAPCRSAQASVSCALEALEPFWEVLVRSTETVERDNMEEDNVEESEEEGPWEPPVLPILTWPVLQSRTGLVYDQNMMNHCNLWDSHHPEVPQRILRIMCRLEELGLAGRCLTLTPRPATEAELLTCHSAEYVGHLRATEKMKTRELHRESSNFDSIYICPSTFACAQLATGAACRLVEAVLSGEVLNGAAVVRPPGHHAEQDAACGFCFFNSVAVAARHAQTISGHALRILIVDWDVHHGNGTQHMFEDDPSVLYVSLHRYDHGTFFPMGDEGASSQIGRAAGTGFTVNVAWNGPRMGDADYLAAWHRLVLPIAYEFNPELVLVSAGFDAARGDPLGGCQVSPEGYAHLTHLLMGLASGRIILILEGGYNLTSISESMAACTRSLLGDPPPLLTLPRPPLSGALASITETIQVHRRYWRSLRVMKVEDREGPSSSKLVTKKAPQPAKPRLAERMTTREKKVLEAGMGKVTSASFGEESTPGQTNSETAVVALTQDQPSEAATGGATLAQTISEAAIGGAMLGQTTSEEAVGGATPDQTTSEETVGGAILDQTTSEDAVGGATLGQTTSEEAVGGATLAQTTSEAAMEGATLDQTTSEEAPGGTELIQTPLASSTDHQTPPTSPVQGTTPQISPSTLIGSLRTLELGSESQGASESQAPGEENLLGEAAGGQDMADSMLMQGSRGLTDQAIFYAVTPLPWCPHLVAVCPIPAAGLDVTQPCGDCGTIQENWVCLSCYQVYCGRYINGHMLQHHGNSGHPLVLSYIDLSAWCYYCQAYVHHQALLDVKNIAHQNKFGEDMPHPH

[5] = target: T5, Polyamine deacetylase HDAC10 (Homo sapiens, UniProt Q969S8); experiment: Inhibition of HDAC10 (unknown origin) incubated for 30 mins in presence of BSA and DTT by fluorescence assay; in short: as §1
T5 sequence (Q969S8 whole entry): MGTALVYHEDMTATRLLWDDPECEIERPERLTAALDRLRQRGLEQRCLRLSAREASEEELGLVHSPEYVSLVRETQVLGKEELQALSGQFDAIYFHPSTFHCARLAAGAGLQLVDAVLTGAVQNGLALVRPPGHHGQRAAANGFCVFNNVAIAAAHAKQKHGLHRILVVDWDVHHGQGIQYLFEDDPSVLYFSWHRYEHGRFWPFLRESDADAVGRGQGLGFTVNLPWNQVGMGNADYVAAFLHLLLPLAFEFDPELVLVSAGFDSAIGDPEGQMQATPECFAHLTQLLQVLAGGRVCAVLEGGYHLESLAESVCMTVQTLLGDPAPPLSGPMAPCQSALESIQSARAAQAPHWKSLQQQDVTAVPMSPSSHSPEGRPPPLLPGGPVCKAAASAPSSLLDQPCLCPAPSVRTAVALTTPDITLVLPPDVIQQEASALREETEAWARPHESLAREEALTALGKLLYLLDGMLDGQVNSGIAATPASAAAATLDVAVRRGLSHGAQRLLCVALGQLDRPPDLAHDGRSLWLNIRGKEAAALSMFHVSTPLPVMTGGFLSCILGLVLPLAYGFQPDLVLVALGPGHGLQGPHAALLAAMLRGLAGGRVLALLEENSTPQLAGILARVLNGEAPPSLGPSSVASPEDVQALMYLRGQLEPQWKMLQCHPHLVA

Histone deacetylase 1 = Histone deacetylase 1 (Homo sapiens, UniProt Q13547); experiment: Inhibition of HDAC1 (unknown origin) incubated for 30 mins in presence of BSA and DTT by fluorescence assay
Sequence of Histone deacetylase 1 (Q13547 whole entry): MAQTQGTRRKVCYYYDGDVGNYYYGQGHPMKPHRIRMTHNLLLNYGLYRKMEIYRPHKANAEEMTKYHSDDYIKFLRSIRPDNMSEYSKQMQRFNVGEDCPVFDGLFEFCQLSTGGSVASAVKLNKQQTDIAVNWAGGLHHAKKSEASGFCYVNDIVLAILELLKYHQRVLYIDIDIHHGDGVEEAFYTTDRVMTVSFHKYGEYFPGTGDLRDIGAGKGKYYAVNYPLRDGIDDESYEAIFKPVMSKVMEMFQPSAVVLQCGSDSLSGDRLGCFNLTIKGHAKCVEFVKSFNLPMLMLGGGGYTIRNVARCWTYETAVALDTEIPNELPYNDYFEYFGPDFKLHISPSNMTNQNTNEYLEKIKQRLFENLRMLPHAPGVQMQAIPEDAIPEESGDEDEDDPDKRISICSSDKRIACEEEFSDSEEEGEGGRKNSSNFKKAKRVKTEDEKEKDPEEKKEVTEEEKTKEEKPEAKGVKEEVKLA

[6] = target: T6, Histone deacetylase 7 (Homo sapiens) (UniProt Q8WUI4); experiment: Inhibition of HDAC7 (unknown origin) at 1 uM incubated for 30 mins in presence of BSA and DTT by fluorescence assay; in short: as §1
T6 sequence (whole entry): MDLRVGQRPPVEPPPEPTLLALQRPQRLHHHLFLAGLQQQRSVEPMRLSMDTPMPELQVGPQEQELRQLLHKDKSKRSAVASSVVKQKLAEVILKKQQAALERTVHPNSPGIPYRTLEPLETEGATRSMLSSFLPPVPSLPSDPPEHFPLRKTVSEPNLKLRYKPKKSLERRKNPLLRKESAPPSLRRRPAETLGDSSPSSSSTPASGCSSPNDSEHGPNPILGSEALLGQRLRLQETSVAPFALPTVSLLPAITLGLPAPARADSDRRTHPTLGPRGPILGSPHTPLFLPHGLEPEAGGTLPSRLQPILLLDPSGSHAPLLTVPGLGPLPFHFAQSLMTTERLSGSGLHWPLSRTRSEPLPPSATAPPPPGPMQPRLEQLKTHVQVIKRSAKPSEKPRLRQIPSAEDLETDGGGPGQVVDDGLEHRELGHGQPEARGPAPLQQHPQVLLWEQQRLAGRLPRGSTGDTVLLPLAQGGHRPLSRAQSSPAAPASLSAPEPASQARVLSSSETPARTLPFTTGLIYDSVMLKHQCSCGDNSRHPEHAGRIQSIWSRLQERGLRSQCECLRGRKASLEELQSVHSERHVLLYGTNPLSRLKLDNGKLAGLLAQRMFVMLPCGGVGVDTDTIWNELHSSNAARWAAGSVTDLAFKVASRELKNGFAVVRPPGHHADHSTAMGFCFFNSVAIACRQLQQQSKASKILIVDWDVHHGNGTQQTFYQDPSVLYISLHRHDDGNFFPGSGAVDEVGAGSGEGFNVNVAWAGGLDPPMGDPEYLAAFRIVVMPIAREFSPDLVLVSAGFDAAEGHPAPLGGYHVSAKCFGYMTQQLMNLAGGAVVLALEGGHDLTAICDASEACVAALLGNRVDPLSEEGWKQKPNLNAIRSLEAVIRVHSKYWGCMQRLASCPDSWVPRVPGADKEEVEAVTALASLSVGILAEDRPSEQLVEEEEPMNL

Histone deacetylase 9 [7] = target: T1, Histone deacetylase 9; experiment: Inhibition of HDAC9 (unknown origin) incubated for 30 mins in presence of BSA and in absence of DTT by fluorescence assay
Histone deacetylase 4 [8] = target: T7, Histone deacetylase 4 (Homo sapiens, UniProt P56524); experiment: Inhibition of HDAC4 (unknown origin) at 1 uM incubated for 30 mins in presence of BSA and in absence of DTT by fluorescence assay
T7 sequence (P56524 whole entry): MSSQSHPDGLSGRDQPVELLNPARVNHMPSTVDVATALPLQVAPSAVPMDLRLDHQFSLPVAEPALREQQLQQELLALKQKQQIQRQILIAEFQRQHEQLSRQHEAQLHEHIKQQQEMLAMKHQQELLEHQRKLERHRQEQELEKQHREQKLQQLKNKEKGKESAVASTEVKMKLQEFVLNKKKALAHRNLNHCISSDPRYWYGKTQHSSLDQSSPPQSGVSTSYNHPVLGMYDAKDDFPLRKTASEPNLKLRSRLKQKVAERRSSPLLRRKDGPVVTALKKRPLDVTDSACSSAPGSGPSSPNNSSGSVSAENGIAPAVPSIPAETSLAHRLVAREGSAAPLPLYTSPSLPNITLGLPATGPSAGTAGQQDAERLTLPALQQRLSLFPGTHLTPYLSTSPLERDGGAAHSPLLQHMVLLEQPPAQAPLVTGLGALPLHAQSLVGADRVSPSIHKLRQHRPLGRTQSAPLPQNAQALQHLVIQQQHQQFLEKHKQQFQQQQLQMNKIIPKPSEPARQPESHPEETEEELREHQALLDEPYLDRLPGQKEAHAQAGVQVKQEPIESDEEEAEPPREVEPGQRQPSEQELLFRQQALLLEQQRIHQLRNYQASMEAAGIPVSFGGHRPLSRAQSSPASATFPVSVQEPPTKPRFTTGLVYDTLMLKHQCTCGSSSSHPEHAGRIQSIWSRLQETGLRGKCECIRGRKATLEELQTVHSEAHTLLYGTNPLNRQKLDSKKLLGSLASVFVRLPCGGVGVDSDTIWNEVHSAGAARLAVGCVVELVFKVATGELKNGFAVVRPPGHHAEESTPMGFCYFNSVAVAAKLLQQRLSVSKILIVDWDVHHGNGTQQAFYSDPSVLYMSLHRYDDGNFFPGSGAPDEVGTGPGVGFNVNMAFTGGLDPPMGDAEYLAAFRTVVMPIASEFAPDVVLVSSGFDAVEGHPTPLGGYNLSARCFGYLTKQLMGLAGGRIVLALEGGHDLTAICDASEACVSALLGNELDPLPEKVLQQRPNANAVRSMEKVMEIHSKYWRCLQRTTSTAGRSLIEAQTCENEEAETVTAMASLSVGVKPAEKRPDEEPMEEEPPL
In short: (§2)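 Purified-HDAC assay, single point: percent inhibition read at 1 μM, the highest concentration tested.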

Histone deacetylase 7 = target: T8, Histone deacetylase 7 (Homo sapiens, UniProt Q8WUI4); experiment: Inhibition of HDAC7 (unknown origin) incubated for 30 mins in presence of BSA and in absence of DTT by fluorescence assay
T8 sequence (Q8WUI4 whole entry): T6 sequence (whole entry)

[9] = Antiproliferative activity against human HCT116 cells after 48 hrs in absence of DTT by MTT assay; format: functional, cell-based; settings: HCT-116, 48 h
Histone deacetylase 9 [10] = target: T1, Histone deacetylase 9; experiment: Inhibition of HDAC9 (unknown origin) at 1 uM incubated for 30 mins in presence of BSA and in absence of DTT by fluorescence assay; in short: as §2
Histone deacetylase 5 [11] = target: T3, Histone deacetylase 5; experiment: Inhibition of HDAC5 (unknown origin) incubated for 30 mins in presence of BSA and in absence of DTT by fluorescence assay
Histone deacetylase 4 [12] = target: T7, Histone deacetylase 4; experiment: Inhibition of HDAC4 (unknown origin) incubated for 30 mins in presence of BSA and in absence of DTT by fluorescence assay
[13] = target: T6, Histone deacetylase 7 (Homo sapiens); experiment: Inhibition of HDAC7 (unknown origin) at 1 uM incubated for 30 mins in presence of BSA and in absence of DTT by fluorescence assay; in short: as §2
Histone deacetylase 5 [14] = target: T3, Histone deacetylase 5; experiment: Inhibition of HDAC5 (unknown origin) at 1 uM incubated for 30 mins in presence of BSA and in absence of DTT by fluorescence assay; in short: as §2

T1 sequence (Q9UKV0 whole entry, canonical isoform): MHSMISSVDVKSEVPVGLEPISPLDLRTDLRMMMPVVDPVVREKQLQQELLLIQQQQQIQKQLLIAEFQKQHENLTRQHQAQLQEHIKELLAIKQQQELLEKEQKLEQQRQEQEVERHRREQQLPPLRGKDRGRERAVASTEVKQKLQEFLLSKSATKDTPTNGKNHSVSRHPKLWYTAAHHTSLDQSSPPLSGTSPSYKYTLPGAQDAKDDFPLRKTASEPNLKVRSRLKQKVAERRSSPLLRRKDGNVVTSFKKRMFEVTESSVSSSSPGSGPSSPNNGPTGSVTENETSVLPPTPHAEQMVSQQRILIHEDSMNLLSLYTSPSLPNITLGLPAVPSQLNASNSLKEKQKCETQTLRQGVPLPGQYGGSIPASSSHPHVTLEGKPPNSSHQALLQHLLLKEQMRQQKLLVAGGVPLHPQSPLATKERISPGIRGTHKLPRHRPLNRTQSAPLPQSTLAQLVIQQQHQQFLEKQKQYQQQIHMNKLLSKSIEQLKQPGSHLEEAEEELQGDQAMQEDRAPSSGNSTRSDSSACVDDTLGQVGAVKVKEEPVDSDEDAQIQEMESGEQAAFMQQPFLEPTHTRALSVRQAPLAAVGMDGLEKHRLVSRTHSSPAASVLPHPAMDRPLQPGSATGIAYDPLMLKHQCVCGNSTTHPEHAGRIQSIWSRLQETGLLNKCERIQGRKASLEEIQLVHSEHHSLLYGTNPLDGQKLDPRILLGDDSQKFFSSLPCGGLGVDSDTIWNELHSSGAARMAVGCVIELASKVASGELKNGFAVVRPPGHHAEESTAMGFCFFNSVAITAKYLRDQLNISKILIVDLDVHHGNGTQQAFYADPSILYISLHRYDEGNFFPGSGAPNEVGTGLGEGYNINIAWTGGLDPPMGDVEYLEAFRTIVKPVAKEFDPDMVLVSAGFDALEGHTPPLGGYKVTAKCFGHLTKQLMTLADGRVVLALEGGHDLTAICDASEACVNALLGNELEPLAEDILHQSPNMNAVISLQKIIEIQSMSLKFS

## C/C=C1\NC(=O)[C@H]2CSSCC/C=C/[C@H](CC(=O)N[C@H](C(C)C)C(=O)N2)OC(=O)[C@H](C(C)C)NC1=O [ROMIDEPSIN]
Histone deacetylase 9 [1]
  inhibition: 45%
[2]
  inhibition: 36%
Histone deacetylase 5 [3]
  inhibition: 22%
[4]
  inhibition: 45%
[5]
  IC50: 0.9 nM
Histone deacetylase 1
  IC50: 0.8 nM
[6]
  inhibition: 34%

## CC(C)[C@H]1NC(=O)[C@]2(C)CSC(=N2)c2csc(n2)CNC(=O)C[C@@H](/C=C/CCS)OC1=O [LARGAZOLE THIOL]
Histone deacetylase 9 [7]
  IC50: Not Active
Histone deacetylase 4 [8]
  inhibition: < 20%
Histone deacetylase 7
  IC50: Not Active
[9]
  IC50: 5.9 nM
Histone deacetylase 9 [10]
  inhibition: < 20%
Histone deacetylase 5 [11]
  IC50: Not Active
Histone deacetylase 4 [12]
  IC50: Not Active
[13]
  inhibition: < 20%
Histone deacetylase 5 [14]
  inhibition: < 20%
